Measurements reported in paper PMC7323501 (Inorganic chemistry, 2019).
Like-named read-outs stand apart in the source and are kept apart here.

Tests used:
[1] = CCA assay: copper/ascorbate redox cycling, hydroxyl radical production; conditions: 1 equiv (10 μM) vs copper(II) 10 μM, ascorbate 300 μM, CCA 100 μM, pH 7.4
How it was run: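 Cu(II)/ascorbate hydroxyl-radical model in PBS (pH 7.4) with Desferal (1 μM); CuSO4 in water. Addition order is buffer, CCA (100 μM), Desferal, test compound (0.5 equiv = 5 μM or 1 equiv = 10 μM), Cu(II) (10 μM), then ascorbate (300 μM). The read-out is 7-hydroxy-CCA fluorescence (λex 395 nm, λem 450 nm). Triplicate.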

[2] = DPPH radical scavenging assay; conditions: 1–1500 μM, MeOH, 30 min, n = 3
How it was run: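 Test compound stocks (5 mM, MeOH) were diluted and mixed 1:1 with DPPH stock (150 μM in MeOH), giving final compound 1–1500 μM. Plates were incubated 30 min in the dark at room temperature and read at 516 nm. BHT served as reference antioxidant, and DPPH plus MeOH as the control. Each concentration was run in triplicate, with results normalised to control as % DPPH quenched.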

[3] = cited from earlier work
[4] = previously shown; cited from earlier work
HT-22 cells = experiment: Cytoprotection against H2O2 in HT-22 cells, WST-8 assay; assay type: cell-based, mouse; conditions: then 600 μM H2O2 4 h
How it was run: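 HT-22 cells were pretreated with or without test compound (0.1–100 μM) for 24 h, then exposed to 600 μM H2O2 for 4 h. Viability was read by WST-8 reduction (2 h incubation, A450). Values are mean ± SD, n = 6, and significance was tested against the H2O2-only group.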

Nrf2 = Nrf2 expression by Western blot in HT-22 cells; assay type: cell-based, mouse; conditions: HT-22, 1 μM, 24 h
Nrf2 pathway = conditions: human blood–brain barrier CMEC/D3 cells; cited from earlier work

CCN(CC)Cc1cccc(CN(CC)CC)n1 [2,6-bis[(diethylamino)methyl]pyridine]
inhibition of CCA conversion to fluorescent hydroxy-CCA [1]: failed to give any indication of the prevention of copper redox cycling

Cc1cc(C(C)(C)C)c(O)c(C(C)(C)C)c1 [BHT, 2,6-Di-tert-butyl-4-methylphenol, reference compound]
DPPH^• radical scavenging response [2]: rapid decrease in the DPPH^• absorbance band

c1cc2nc(c1)CNCCNCCNC2 [L1]
log K1^H ([3]; I = 0.15 M NaCl, T = 298 K): 11.37 | log K2^H ([3]; I = 0.15 M NaCl, T = 298 K): 8.22 | log K3^H ([3]; I = 0.15 M NaCl, T = 298 K): 1.61 | pI ([3]; I = 0.15 M NaCl, T = 298 K): >11.37 | DPPH^• radical scavenging activity [4]: lack of radical scavenging activity

Oc1cc2nc(c1)CNCCNCCNC2 [L2]
DPPH^• radical scavenging response [2]: strong response | reactivity with ABTS (ABTS radical reactivity): little to no reactivity | cell viability after H2O2 (HT-22 cells; HT-22, 1 μM pretreatment 24 h, mean ± SD, n = 6): 70.1 ± 9.8% | cell viability after H2O2 (HT-22 cells; HT-22, 0.1, 10 and 100 μM pretreatment 24 h): did not improve the cell viability | expression level of Nrf2 (Nrf2): significantly increase the expression level of Nrf2 | log K1^H ([3]; I = 0.15 M NaCl, T = 298 K): 11.56 | log K2^H ([3]; I = 0.15 M NaCl, T = 298 K): 9.05 | log K3^H ([3]; I = 0.15 M NaCl, T = 298 K): 5.45 | log K4^H ([3]; I = 0.15 M NaCl, T = 298 K): 1.68 | pI ([3]; I = 0.15 M NaCl, T = 298 K): 10.31 | Nrf2 pathway activation (Nrf2 pathway): could activate the Nrf2 pathway

C1CNCCNCCNCCN1 [cyclen, reference compound]
log K1^H ([3]; I = 0.15 M NaClO4): 10.66 | log K2^H ([3]; I = 0.15 M NaClO4): 9.69 | log K3^H ([3]; I = 0.15 M NaClO4): 1.41 | pI ([3]; I = 0.15 M NaClO4): > 10.66
